Laboratory results reported in ChEMBL document CHEMBL1629548, “In vitro activities of tigecycline against clinical isolates of Aeromonas, Vibrio, and Salmonella species in Taiwan” (2008).

Assays:
Type in all cases: functional
[1] = system: Aeromonas sobria; assay: Antimicrobial activity against Aeromonas sobria assessed as susceptibility level by disk diffusion method
Summary of the method: (§1)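 Cefotaxime and ciprofloxacin susceptibility taken from routine clinical laboratory reports; disk diffusion per CLSI guidelines.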

[2] = system: Aeromonas hydrophila; assay: Antimicrobial activity against Aeromonas hydrophila assessed as susceptibility level by disk diffusion method; summary of the method: as §1
[3] = system: Aeromonas caviae; assay: Antimicrobial activity against Aeromonas caviae assessed as susceptibility level by disk diffusion method; summary of the method: as §1
[4] = system: Salmonella; assay: Antimicrobial activity against Salmonella serogroup O7 assessed as susceptibility level by disk diffusion method; summary of the method: as §1
[5] = system: Salmonella; assay: Antimicrobial activity against Salmonella serogroup O9 assessed as susceptibility level by disk diffusion method; summary of the method: as §1
[6] = system: Salmonella; assay: Antimicrobial activity against Salmonella serogroup O8 assessed as susceptibility level by disk diffusion method; summary of the method: as §1
[7] = system: Salmonella enterica; assay: Antimicrobial activity against Salmonella serotype Choleraesuis assessed as susceptibility level by disk diffusion method
Summary of the method: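 Cefotaxime and ciprofloxacin susceptibility was taken from routine laboratory reports. These were generated by disk diffusion according to CLSI guidelines.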

**Q.** Which Activity [1] does the source give for CO/N=C(\C(=O)N[C@@H]1C(=O)N2C(C(=O)O)=C(COC(C)=O)CS[C@H]12)c1csc(N)n1 [CEFOTAXIME] here?
**A.** 95%

**Q.** And the Activity [2]?
**A.** 79%

**Q.** And the Activity [3]?
**A.** 73%

**Q.** For O=C(O)c1cn(C2CC2)c2cc(N3CCNCC3)c(F)cc2c1=O [CIPROFLOXACIN], which Activity [4] is on record?
**A.** 77%

**Q.** And the Activity [5]?
**A.** 96%

**Q.** What about the Activity [1] of the same compound?
**A.** 93%

**Q.** And the Activity [6]?
**A.** 57%

**Q.** What about the Activity [2] of the same compound?
**A.** 90%

**Q.** What about the Activity [3] of the same compound?
**A.** 86%

**Q.** What about the Activity [7] of the same compound?
**A.** 22%
